# Data as given in publication PMC8559613 (Journal of biomolecular screening, 2016).
# Assays:
# KLE cells [1] = format: cell-based
# CYP1B1 = assay: EROD activity assay in KLE cells; format: cell-based; conditions: human, probe 7-ER (0.8 μM)
# [2] = Resazurin cytotoxicity assay in CYP1B1-transfected HEK293T cells; format: cell-based; conditions: human, HEK293T cells transfected with CYP1B1
# [3] = Resazurin cytotoxicity assay in wild-type HEK293T cells; format: cell-based; conditions: human
# Outline: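 Untransfected HEK293T cells in DMEM with 10% FBS, seeded at 5,000 cells/well and held 24 h. Prodrug given at 0–100 μM with medium changed daily for 69 h. Resazurin (0.01% w/v) added for a further 3 h (72 h total). Fluorescence read at ex 565/em 595 nm. IC50 from variable-slope dose-response fit. Controls: 0.1% DMSO vehicle and 2% Triton X-100.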
# [4] = Resazurin cytotoxicity assay in HepaRG cells; format: cell-based; conditions: human
# Outline: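 HepaRG cells grown 2 weeks in Growth medium, then 2 weeks in Differentiation medium, then seeded at 5,000 cells/well. Prodrug given at 0–100 μM with medium changed daily for 69 h. Resazurin (0.01% w/v) added for a further 3 h (72 h total). Fluorescence read at ex 565/em 595 nm. IC50 from variable-slope dose-response fit. Controls: 0.1% DMSO vehicle and 2% Triton X-100.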
# KLE cells [5] = assay: Cell cycle analysis; format: cell-based, human; conditions: 72 h; for % of cells in >4N / % of cells in G0/G1 / % of cells in G2/M / % of cells in S / % of cells in Sub-G1: mean ± SD; for cell cycle effects in CYP1B1-inhibited KLE cells / cell cycle effect in KLE cells compared to untreated cells: 10 and 100 μM
# Outline: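 KLE cells, day 7 post-seeding, exposed to 10 or 100 μM prodrug with or without 10 μM α-NF for 72 h; untreated cells received no prodrug. Cells harvested, fixed in 70% (v/v) ethanol at −20°C overnight, then stained with PI/RNase buffer for 30 min at room temperature. DNA content read by flow cytometry. Run in triplicate or quadruplicate.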
# KLE cells [6] = assay: Annexin V-FITC/PI apoptosis assay in KLE cells; format: cell-based, human; conditions: for pro-apoptotic effect (early apoptotic cell population relative to untreated cells): 50 μM, without α-NF, 24, 48 and 72 h; for concentration dependence of pro-apoptotic effect: 10, 50 and 100 μM, without α-NF, 72 h
# Outline: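 KLE cells grown in DMEM/F-12 (1:1) with 10% FBS were seeded in 6-well plates and used on day 7 post-seeding. Prodrug was given without α-NF at 50 μM for 24, 48 or 72 h, or at 10, 50 or 100 μM for 72 h. Controls received no prodrug. Cells were double-stained with Annexin V-FITC/PI and run on flow cytometry. % early apoptotic cells was compared with untreated controls by one-way ANOVA with Dunnett post test. Triplicate or quadruplicate.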
# [7] = after the 14th daily oral administration of 6 mg/kg, vervet monkeys; cited from earlier work
# [8] = 100 μM prodrug, with 10 μM α-NF
Structure (SMILES),"% of cells in >4N (KLE cells [5]; 10 μM prodrug, with 10 μM α-NF) [%]","% of cells in G0/G1 (KLE cells [5]; 10 μM prodrug, with 10 μM α-NF) [%]","% of cells in G2/M (KLE cells [5]; 10 μM prodrug, with 10 μM α-NF) [%]","% of cells in S (KLE cells [5]; 10 μM prodrug, with 10 μM α-NF) [%]","% of cells in Sub-G1 (KLE cells [5]; 10 μM prodrug, with 10 μM α-NF) [%]","% of cells in >4N (KLE cells [5]; 10 μM prodrug, without α-NF) [%]","% of cells in G0/G1 (KLE cells [5]; 10 μM prodrug, without α-NF) [%]","% of cells in G2/M (KLE cells [5]; 10 μM prodrug, without α-NF) [%]","% of cells in S (KLE cells [5]; 10 μM prodrug, without α-NF) [%]","% of cells in Sub-G1 (KLE cells [5]; 10 μM prodrug, without α-NF) [%]",% of cells in >4N (KLE cells [5]; [8]) [%],% of cells in G0/G1 (KLE cells [5]; [8]) [%],% of cells in G2/M (KLE cells [5]; [8]) [%],% of cells in S (KLE cells [5]; [8]) [%],% of cells in Sub-G1 (KLE cells [5]; [8]) [%],"% of cells in >4N (KLE cells [5]; 100 μM prodrug, without α-NF) [%]","% of cells in G0/G1 (KLE cells [5]; 100 μM prodrug, without α-NF) [%]","% of cells in G2/M (KLE cells [5]; 100 μM prodrug, without α-NF) [%]","% of cells in S (KLE cells [5]; 100 μM prodrug, without α-NF) [%]","% of cells in Sub-G1 (KLE cells [5]; 100 μM prodrug, without α-NF) [%]",also measured
"O=c1cc(-c2ccccc2)oc2c1ccc1ccccc12 [α-NF, α-naphthoflavone]",,,,,,,,,,,,,,,,,,,,,"cytotoxic effect on KLE cells (KLE cells [1]; α-NF up to 15 μM): did not show any cytotoxic effect; inhibition at 24 h, 1 μM (CYP1B1): 81%"
"CONC(=N)c1ccc(-c2ccc(-c3ccc(C(=N)NOC)cn3)o2)cc1 [DB844, N-methoxy-6-{5-[4-(N-methoxyamidino)phenyl]-furan-2-yl}-nicotinamidine]",4.9 ± 0.9,41.1 ± 1.5,40.7 ± 2.9,7.9 ± 1.5,4.1 ± 1.1,6.3 ± 1.9,38.7 ± 2.1,47.3 ± 0.5,8.0 ± 1.4,4.6 ± 0.8,3.4 ± 0.6,43.3 ± 0.4,41.8 ± 1.1,5.6 ± 0.7,4.3 ± 0.9,3.7 ± 0.9,43.9 ± 1.2,40.6 ± 1.3,6.6 ± 1.1,5.3 ± 1.5,IC50 at 72 h [2]: 38.8 ± 0.9 µM; IC50 at 72 h [3]: 37.9 ± 0.9 µM; IC50 at 72 h [4]: 76.3 ± 1.6 µM; cell cycle effects in CYP1B1-inhibited KLE cells (KLE cells [5]; with 10 μM α-NF): absent; cell cycle effect in KLE cells compared to untreated cells (KLE cells [5]; without α-NF): concentration-dependent G0/G1 cell cycle arrest; pro-apoptotic effect (early apoptotic cell population relative to untreated cells) (KLE cells [6]): significant increase in the early apoptotic cell population; concentration dependence of pro-apoptotic effect (KLE cells [6]): concentration-dependent pro-apoptotic effects; average maximal plasma concentration [7]: 0.43 µM
"CON=C(N)c1ccc(-c2ccc(-c3ccc(C(N)=NOC)cc3)o2)cc1 [DB289, 2,5-bis[4-amidinophenyl]furan-bis-O-methylamidoxime]",5.3 ± 1.0,39.5 ± 0.6,39.3 ± 2.9,9.8 ± 1.4,5.4 ± 0.0,1.7 ± 0.6,40.0 ± 1.7,45.0 ± 5.2,5.3 ± 1.1,5.1 ± 1.4,3.6 ± 0.4,43.2 ± 3.4,42.4 ± 2.6,6.1 ± 1.1,4.7 ± 1.0,4.5 ± 1.3,43.2 ± 0.8,39.5 ± 0.2,8.3 ± 1.0,4.5 ± 0.7,"viability of KLE cells (KLE cells [1]; 50 μM prodrug, KLE cells without α-NF, normalized to vehicle control): 21%; cell cycle effects in CYP1B1-inhibited KLE cells (KLE cells [5]; with 10 μM α-NF): absent; cell cycle effect in KLE cells compared to untreated cells (KLE cells [5]; without α-NF): concentration-dependent G0/G1 cell cycle arrest; pro-apoptotic effect (early apoptotic cell population relative to untreated cells) (KLE cells [6]): significant increase in the early apoptotic cell population; concentration dependence of pro-apoptotic effect (KLE cells [6]): concentration-dependent pro-apoptotic effects"
